Data taken from ChEMBL document CHEMBL5143731, “N-Acylamino Saccharin as an Emerging Cysteine-Directed Covalent Warhead and Its Application in the Identification of Novel FBPase Inhibitors toward Glucose Reduction” (J Med Chem, 2022).
Calls of active or inactive are those of the source. The rule behind the calls is not given here.

Tests used:
Mus musculus [1] = assay: Hypoglycemic activity in 12 hrs fasted ICR mouse assessed as glucose lowering effect at 10 to 30 mg/kg, ip measured after 2 hrs; format: functional, organism-based; conditions: dose 10-30 mg/kg
How it was run: (§1)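 Fasted (12 h) male ICR mice received one intraperitoneal dose in 10% ricinus oil/water vehicle; metformin 250 mg/kg served as control. Food was withheld. Tail blood glucose was read by glucometer at 0, 1, 2, 4 and 6 h.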

[2] = target: Epidermal growth factor receptor (Homo sapiens) (UniProt P00533); assay: Inhibition of EGFR (unknown origin) at 300 uM measured after 40 mins in presence of ATP by luminescence assay relative to control
How it was run: (§2)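 Kinase reaction (50 μL): 40 mM Tris pH 7.4, 10 mM MgCl2, 0.1 mg/mL BSA, 1 mM DTT, 10 μM ATP, kinase and substrate, with 1% final DMSO. Run 40 min at 30 °C. Residual ATP read by Kinase-Glo Plus luminescence, inversely related to kinase activity.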

Homo sapiens [3] = organism: Homo sapiens; assay: Selectivity ratio of IC50 for human FBPase to IC50 for recombinant ALDOA (unknown origin)
How it was run: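 Aldolase (ALDOA/B/C) IC50 by NADH-coupled assay: enzyme plus serial compound dilutions, 0.41 mM NADH and TPI in 0.1 M Tris pH 7.4/0.2 M K-acetate, 3 min at 37 °C. Started with FBP and […], A340 read every 30 s for 6 min. Ratios against the FBPase IC50 from malachite green phosphate assay (620 nm).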

Mus musculus [4] = assay: Hypoglycemic activity in 12 hrs fasted ICR mouse assessed as reduction in blood glucose AUC (0 to 2 hrs) at 10 mg/kg, ip measured after 2 hrs; format: functional; set-up: scale not given: the % may be the effect or the level left
How it was run: (§3)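 OGTT: 12 h-fasted ICR mice (n = 6 per group) dosed ip (10 or 30 mg/kg in 10% ricinus oil/water), with vehicle and metformin 250 mg/kg controls, 1 h before oral glucose 2 g/kg. Tail blood glucose by glucometer at 0, 0.25, 0.5, 1, 1.5 and 2 h; AUC 0−2 h computed. Food withheld.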

Mus musculus [5] = assay: Hypoglycemic activity in ICR mouse assessed as glucose lowering effect at 30 mg/kg, ip measured after 2 to 6 hrs; format: functional, organism-based; conditions: time 2-6 hrs; how it was run: as §1
[6] = Half life of the compound in GSH; format: physicochemical; conditions: GSH (glutathione)
How it was run: (§4)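 Electrophile (20 μmol) incubated at 37 °C either in pH 7.4 buffer, or in DMSO-d6/D2O (5:1), with or without glutathione. Decay followed by 1H NMR kinetics. First-order rate constant kpseudo-1st taken from ln[electrophile] versus time; t1/2 = 0.693/(60×k), in min.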

[7] = target: T1, Fructose-1,6-bisphosphatase 1 (Homo sapiens) (UniProt P09467); assay: Inhibition of human FBPase in ICR mouse serum starved primary hepatocytes assessed as glucose lowering effect; format: cell-based; conditions: Hepatocyte, dose 50-300 µM
T1 sequence (whole entry): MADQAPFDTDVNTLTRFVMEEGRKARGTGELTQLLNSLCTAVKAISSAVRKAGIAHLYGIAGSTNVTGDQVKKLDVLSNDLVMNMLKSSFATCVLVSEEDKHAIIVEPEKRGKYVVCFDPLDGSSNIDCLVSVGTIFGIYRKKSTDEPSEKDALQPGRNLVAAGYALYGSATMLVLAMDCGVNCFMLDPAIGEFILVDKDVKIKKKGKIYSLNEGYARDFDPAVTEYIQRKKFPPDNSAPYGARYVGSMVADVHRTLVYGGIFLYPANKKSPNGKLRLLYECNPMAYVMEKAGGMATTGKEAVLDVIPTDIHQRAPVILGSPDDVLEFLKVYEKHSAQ
How it was run: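 Primary mouse hepatocytes serum-starved overnight, then exposed in DMEM for 6 h to test compounds (50−300 μM), metformin 1 mM or saccharin 50 or 100 μM. Gluconeogenesis assessed as glucose in the culture medium. Mean ± SEM reported, Student's t-test versus vehicle.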

[8] = Drug uptake in 12 hrs fasted ICR mouse assessed as plasma concentration at 30 mg/kg, ip measured after 6 hrs by LC-MS/MS analysis; format: ADME, organism-based; conditions: in vivo
How it was run: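 Plasma levels of parent and of released saccharin followed over 0−24 h after a single 30 mg/kg ip dose to 12 h-fasted male ICR mice. Plasma was obtained from K2EDTA blood (4 °C spin, stored at −70 °C) and measured by LC−MS/MS.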

Mus musculus [9] = assay: Hypoglycemic activity in 12 hrs fasted ICR mouse assessed as reduction in blood glucose AUC (0 to 2 hrs) at 30 mg/kg, ip measured after 2 hrs; format: functional; set-up: scale not given: the % may be the effect or the level left; how it was run: as §3
[10] = Half life of the compound in DMSO; format: physicochemical; how it was run: as §4
Homo sapiens [11] = organism: Homo sapiens; assay: Selectivity ratio of IC50 for human FBPase to IC50 for human GAPDH
How it was run: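 Recombinant human GAPDH (His-tag, E. coli; 0.1 mg/mL final) preincubated 30 min with compound in 10 mM sodium pyrophosphate pH 8.5 at 37 °C. Started with arsenate, 4 mM NAD+ and 12 mM G3P; A340 at 4 min. Ratio taken against FBPase IC50 from the malachite green phosphate-release assay.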

[12] = target: T2, Fructose-1,6-bisphosphatase 1 (Homo sapiens, UniProt P09467); assay: Inhibition of human FBPase expressed Escherichia coli BL21 in by malachite green dye based spectrophotometry
T2 sequence (P09467 whole entry): T1 sequence (whole entry)
How it was run: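 His-tagged human liver FBPase expressed in E. coli BL21(DE3) and purified by Ni affinity. Phosphate released from FBP complexed with ammonium molybdate/malachite green and read at 620 nm against a KH2PO4 standard curve (2−60 μM). Initial rates at saturating substrate, fixed effector and varied inhibitor fitted to the Hill equation for IC50.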

Hepatocyte = assay: Cytotoxicity in ICR mouse serum starved primary hepatocytes assessed as reduction in cell viability at 50 to 300 uM; format: toxicity, cell-based; conditions: dose 50-300 µM
Mus musculus [13] = assay: Hypoglycemic activity in ICR mouse assessed as improvement in glucose tolerance at 10 to 30 mg/kg, ip administered 1 hr prior to oral glucose at 2 g/kg and measured after 0.25 hr by OGTT; conditions: dose 10-30 mg/kg
[14] = target: Tyrosine-protein kinase BTK (Homo sapiens) (UniProt Q06187); assay: Inhibition of BTK (unknown origin) at 300 uM measured after 40 mins in presence of ATP by luminescence assay relative to control; how it was run: as §2
Tyrosine-protein kinase BTK (Homo sapiens), sequence (Q06187 whole entry): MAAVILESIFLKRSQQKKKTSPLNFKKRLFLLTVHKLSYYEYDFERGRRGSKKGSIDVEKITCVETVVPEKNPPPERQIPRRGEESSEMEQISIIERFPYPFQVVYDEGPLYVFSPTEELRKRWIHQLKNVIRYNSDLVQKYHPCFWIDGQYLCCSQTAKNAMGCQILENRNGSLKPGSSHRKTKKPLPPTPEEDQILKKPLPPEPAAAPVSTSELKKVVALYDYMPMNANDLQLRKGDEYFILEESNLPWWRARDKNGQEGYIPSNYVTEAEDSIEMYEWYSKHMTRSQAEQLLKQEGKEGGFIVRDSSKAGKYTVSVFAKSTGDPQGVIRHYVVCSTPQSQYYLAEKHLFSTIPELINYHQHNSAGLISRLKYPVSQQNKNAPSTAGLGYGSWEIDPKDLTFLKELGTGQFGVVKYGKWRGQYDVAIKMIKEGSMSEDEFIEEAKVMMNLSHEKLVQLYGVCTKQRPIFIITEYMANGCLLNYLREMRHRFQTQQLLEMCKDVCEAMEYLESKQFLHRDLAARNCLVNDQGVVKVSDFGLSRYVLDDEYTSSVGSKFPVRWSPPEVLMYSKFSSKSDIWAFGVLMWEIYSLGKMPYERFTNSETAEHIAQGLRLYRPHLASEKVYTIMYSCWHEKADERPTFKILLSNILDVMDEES

Epidermal growth factor receptor (Homo sapiens), sequence (P00533 whole entry): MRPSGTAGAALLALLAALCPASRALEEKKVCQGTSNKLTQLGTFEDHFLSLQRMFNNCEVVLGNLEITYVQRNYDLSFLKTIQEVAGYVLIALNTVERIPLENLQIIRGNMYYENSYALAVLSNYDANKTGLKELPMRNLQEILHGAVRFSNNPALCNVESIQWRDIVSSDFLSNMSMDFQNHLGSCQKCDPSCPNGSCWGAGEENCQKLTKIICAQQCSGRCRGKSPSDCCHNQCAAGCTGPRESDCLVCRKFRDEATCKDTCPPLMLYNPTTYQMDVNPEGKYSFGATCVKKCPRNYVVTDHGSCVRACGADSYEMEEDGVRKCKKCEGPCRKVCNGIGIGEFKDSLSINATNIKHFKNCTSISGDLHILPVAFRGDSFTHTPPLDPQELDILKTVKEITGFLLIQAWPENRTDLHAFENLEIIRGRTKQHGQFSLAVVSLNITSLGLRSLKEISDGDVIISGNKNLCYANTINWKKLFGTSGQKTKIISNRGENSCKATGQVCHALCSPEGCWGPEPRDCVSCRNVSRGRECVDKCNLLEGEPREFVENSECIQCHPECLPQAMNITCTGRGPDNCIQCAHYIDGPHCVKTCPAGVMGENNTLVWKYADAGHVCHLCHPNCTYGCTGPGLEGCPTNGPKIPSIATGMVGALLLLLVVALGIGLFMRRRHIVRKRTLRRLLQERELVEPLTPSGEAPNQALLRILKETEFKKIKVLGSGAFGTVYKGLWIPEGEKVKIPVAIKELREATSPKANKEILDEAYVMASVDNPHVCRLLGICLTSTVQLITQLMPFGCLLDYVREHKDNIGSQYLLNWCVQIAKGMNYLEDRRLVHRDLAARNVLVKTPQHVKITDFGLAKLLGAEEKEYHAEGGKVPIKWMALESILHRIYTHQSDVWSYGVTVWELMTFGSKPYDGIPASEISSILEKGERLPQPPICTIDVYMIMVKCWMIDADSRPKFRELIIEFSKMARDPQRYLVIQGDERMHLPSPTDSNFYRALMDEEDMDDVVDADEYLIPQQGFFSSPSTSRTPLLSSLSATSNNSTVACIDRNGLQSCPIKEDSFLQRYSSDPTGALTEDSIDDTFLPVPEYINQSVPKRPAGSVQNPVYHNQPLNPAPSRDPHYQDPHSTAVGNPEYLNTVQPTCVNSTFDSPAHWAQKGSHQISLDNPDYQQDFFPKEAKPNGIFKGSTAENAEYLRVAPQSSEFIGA

## O=C(NCc1ccccc1)N1C(=O)c2ccccc2S1(=O)=O
Mus musculus [1]
  Activity: Active
[2]
  inhibition: < 50%
Homo sapiens [3]
  Ratio IC50: > 25
Mus musculus [4]
  Activity: 20.2%
Mus musculus [5]
  Activity: Active
[6]
  half-life: 1.02 h
[7]
  inhibition: Active
[8]
  Cp: Active
Mus musculus [9]
  Activity: 17.7%
[10]
  half-life: > 167 h
Homo sapiens [11]
  Ratio IC50: > 25
[12]
  IC50: 3.4 µM
Hepatocyte
  Activity: Non-Toxic
Mus musculus [13]
  Activity: Active
[14]
  inhibition: < 50%
